Hits are enriched below; roughly 3.5% of the tested compounds scored in any of these assays.
ABCB1 block – blocks JC-1 efflux by human ABCB1 transporter | inhibition, % at 6.6 µM | CCRF-Adr cells, flow cytometry | hit rate 0.067% among 190,000; in the data active = inhibition above about 40%;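 also: 0% = vehicle and 100% = reference inhibitor; higher value means more JC-1 retained so stronger ABCB1 efflux block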
Target sequence (P08183 whole entry, looked up): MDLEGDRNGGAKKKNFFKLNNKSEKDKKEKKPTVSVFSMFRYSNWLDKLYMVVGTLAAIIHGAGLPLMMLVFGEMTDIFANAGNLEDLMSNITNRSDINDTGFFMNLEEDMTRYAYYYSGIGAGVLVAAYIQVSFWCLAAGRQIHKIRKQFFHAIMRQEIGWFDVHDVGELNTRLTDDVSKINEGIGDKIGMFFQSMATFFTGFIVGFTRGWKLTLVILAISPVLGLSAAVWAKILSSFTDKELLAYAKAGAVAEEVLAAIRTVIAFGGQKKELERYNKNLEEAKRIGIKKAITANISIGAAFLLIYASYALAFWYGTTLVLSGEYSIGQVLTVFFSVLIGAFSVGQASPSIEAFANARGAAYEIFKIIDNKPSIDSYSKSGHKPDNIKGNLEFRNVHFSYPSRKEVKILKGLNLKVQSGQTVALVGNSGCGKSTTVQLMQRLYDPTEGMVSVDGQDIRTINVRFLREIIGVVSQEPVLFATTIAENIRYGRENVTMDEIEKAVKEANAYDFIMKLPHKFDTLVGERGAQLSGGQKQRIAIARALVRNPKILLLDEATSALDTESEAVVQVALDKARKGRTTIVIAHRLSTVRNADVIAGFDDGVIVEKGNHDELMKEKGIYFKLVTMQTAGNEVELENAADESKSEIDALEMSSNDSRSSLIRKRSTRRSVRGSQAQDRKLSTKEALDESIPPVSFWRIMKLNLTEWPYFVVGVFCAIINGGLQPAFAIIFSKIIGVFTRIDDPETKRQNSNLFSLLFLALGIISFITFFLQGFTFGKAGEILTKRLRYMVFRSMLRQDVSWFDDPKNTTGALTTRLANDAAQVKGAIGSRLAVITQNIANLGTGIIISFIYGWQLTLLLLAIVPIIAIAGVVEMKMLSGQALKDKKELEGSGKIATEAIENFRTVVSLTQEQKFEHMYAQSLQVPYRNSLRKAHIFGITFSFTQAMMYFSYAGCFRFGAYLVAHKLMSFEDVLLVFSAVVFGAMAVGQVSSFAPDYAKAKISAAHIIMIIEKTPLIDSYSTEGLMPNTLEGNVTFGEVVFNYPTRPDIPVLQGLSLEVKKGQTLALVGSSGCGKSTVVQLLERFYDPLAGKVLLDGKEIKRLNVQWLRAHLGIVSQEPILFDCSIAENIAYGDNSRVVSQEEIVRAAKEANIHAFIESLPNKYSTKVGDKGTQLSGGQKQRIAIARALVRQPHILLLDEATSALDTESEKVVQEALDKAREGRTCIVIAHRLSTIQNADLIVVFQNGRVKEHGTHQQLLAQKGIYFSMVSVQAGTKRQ
WT yeast gro inh – growth inhibition of WT yeast, mitochondrial fusion screen; inhibition, % at 10 µM; hit rate 2.1% among 190,000; mitochondrial fusion phenotypic screen, WT strain; in the data active = inhibition above about 58%; tested in S. cerevisiae
MEKK3 PB1 HTS – raises or lowers MEK5 binding to the human MEKK3 PB1 domain. AID 1529. Q99759. hit rate 1.4% among 290,000. bead-based flow cytometry, Alexa488-MEK5 binding to MEKK3; actives lie on both sides; 0 = blocked by unlabeled MEK5, 100 = vehicle. binding response (% of control), % at 10 µM;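 active = binding response more than 3 SD above or below the average of its plate-row segment, actives on both sides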;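 also: Alexa488 bead fluorescence after subtracting the streptavidin-only scavenger bead signal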
MEKK2 WT-MEK5 – raises or lowers MEK5 binding to wildtype human MEKK2 PB1 domain | bead flow cytometry, Alexa488-MEK5 binding to MEKK2 WT; actives lie on both sides | binding response (% of control), % at 10 µM | hit rate 1.1% among 290,000 | Q9Y2U5; in the data active = binding response below about 67% or above about 130%
ABCG2 inh – inhibitors of human ABCG2 transporter, ABCB1 counter-screen. Q9UNQ0. IgMXP3 cells, JC-1 efflux, flow cytometry. inhibition, % at 6.6 µM. hit rate 0.1% among 190,000. AID 1325;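 active = inhibition above 80%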;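 also: 0% = DMSO and 100% = nicardipine control wells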
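test system = two drug-resistant human cell lines, ABCG2 and ABCB1 | amount = 3 million cells/mL final, two lines in 1:1 ratio | reagent = JC-1 transporter substrate | doses = one concentration, 6.6 µM final | incubation = 10 min at 25 °C | signal = flow cytometric JC-1 green MFI at 530 nm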
MEKK2mut PB1 HTS – signal of MEK5 binding to mutant human MEKK2 PB1 domain | bead flow cytometry, Alexa488-MEK5 binding to MEKK2 mutant | percent response, % at 10 µM | hit rate 0.35% among 290,000 | AID 1530; in the data active = percent response above about 24%, passing the limit was not always enough
MEKK2wt confirm – raises or lowers MEK5 binding to wildtype human MEKK2, retest; hit rate 2.4% among 5,900; bead flow cytometry, Alexa488-MEK5 binding to MEKK2 WT; actives lie on both sides; binding response (% of control), % at 10 µM; shares compounds with MEKK3 PB1 HTS; AID 1892; in the data active = binding response below about 16% or above about 210%; inactive = in between
MEKK2mut-MEK5 – signal of MEK5 binding to mutant human MEKK2, retest | bead flow cytometry, Alexa488-MEK5 binding to MEKK2 mutant | percent response, % at 10 µM | shares compounds with MEKK3 PB1 HTS | hit rate 2% among 5,900 | AID 1893; in the data active = percent response mostly above about 71%, no sharp cut-off; inactive = mostly below about 38%;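 also: higher means compound restores mutant binding toward wildtype level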
MEKK3 confirm – MEKK3-MEK5 PB1 inhibition, single concentration confirmation. shares compounds with MEKK3 PB1 HTS. bead flow cytometry, Alexa488-MEK5 binding to MEKK3; hits give low values. binding response (% of control), % at 10 µM. hit rate 1.8% among 5,900;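 active = binding response below 72% of control, or above a set upper limit, though filed actives all read lower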;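 also: 100% = DMSO only wells and 0% = binding blocked by excess unlabeled MEK5; lower values mean stronger disruption of MEK5 binding to MEKK3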
An asterisk follows results filed as active; / = no result given; [ ] = another dose, or the depositor's remark.

SMILES	ABCB1 block	WT yeast gro inh	MEKK3 PB1 HTS	MEKK2 WT-MEK5	ABCG2 inh	MEKK2mut PB1 HTS	MEKK2wt confirm	MEKK2mut-MEK5	MEKK3 confirm
NCCCC[C@@H]1NC(=O)c2cc([N+](=O)[O-])cc(F)c2NCCCC[C@@H](C(N)=O)NC(=O)CNC1=O	-0.4	-6.2	113.0	135.0*	0.0	12.0	104.0	2.0	103.0
COc1ccc(C(=O)CC(=O)C(=O)Nc2cccc(C(C)=O)c2)cc1	/	/	105.0	104.0	/	8.0	/	/	/
Cc1c(CNC2CCC(C)CC2)c(C(=O)O)c(C)n1Cc1ccccc1 (stereo not drawn)	1.4	-5.9	140.0*	111.0	10.6	1.0	109.0	8.0	106.0
CCOc1ccc2nc3cc(NCc4ccc(OC)cc4)ccc3c(N)c2c1	/	/	82.0*[inhibitor]	163.0*	/	139.0*	220.0*	170.0*	98.0
CN(C1CCCCC1)S(=O)(=O)c1ccc(S(=O)(=O)N2CCN(C(=O)c3ccccc3F)CC2)cc1	2.1	1.5	144.0*	133.0	3.3	9.0	106.0	4.0	106.0
CC(=O)c1c(N2CCN(c3ccccc3)CC2)nc(=S)n(-c2ccccc2)c1C	0.8	-2.5	82.0	23.0*[inhibitor]	1.9	11.0	93.0	-7.0	94.0
COc1cc(NC(=O)c2cc(C)nc3ccccc23)cc(OC)c1OC	0.9	-17.7	142.0*	122.0	13.6	10.0	110.0	6.0	105.0
Nc1ccc(CN2CCCCCC2)cc1	0.5	18.5	116.0	136.0*	0.8	13.0	41.0	-20.0	81.0
CCN(CC)CCN(C(=O)c1ccc(C(=O)c2ccccc2)cc1)c1nc2ccc(OC)cc2s1	/	/	113.0	172.0*	/	37.0*	163.0	31.0	105.0
CCN(CC)S(=O)(=O)c1ccc(Cl)c(C(=O)Nc2ccc(Cl)cc2[N+](=O)[O-])c1	2.0	-24.6	101.0	102.0	28.8	-1.0	/	/	/
Cc1ccc(C(=O)O/N=C(\N)c2ccc(Br)cc2)cc1C	-0.5	-3.9	2.0*[inhibitor]	1.0*[inhibitor]	12.8	-15.0	102.0	6.0	102.0
O=c1oc2ccccc2cc1-c1nc2c(s1)CCc1ccccc1-2	-0.5	0.3	92.0	63.0*[inhibitor]	-3.9	-2.0	72.0	-15.0	99.0
Cc1ccccc1NC(=O)CN1C(=O)S/C(=C\c2cccn2-c2cccc(C(=O)O)c2)C1=O	-0.1	9.4	122.0*	119.0	0.1	9.0	105.0	4.0	107.0
NC(=O)NC(=O)COC(=O)c1ccc(Cl)c(S(=O)(=O)N(Cc2ccccc2)c2ccc(Cl)cc2)c1	-0.3	30.8	107.0	104.0	-2.0	4.0	/	/	/
O=C(NC1CCCC1)C1CCCN1C(=O)Oc1ccccc1 (stereo not drawn)	2.2	5.5	99.0	98.0	10.7	3.0	/	/	/
COc1ccc(-n2c(=S)[nH]c3cc(C(=O)Nc4ccccc4OC)ccc3c2=O)cc1	0.2	-4.9	132.0*	103.0	4.8	-1.0	98.0	-1.0	97.0
COc1nc(C)nc2c1ccc1ccccc12	0.9	11.6	136.0*	104.0	5.5	2.0	98.0	-4.0	104.0
Cc1ccccc1-n1nc2c(c1NC(=O)C(C)(C)C)CS(=O)(=O)C2	/	/	102.0	103.0	/	4.0	/	/	/
CCN(CC)CCN(Cc1cc2ccc(C)c(C)c2[nH]c1=O)C(=S)NCc1ccco1	2.6	-1.6	97.0	110.0	0.8	2.0	/	/	/
CCOC(=O)c1c(NC(=O)Nc2ccc(F)cc2)sc2c1CCN(C)C2	/	/	129.0*	141.0*	/	31.0	124.0	4.0	101.0
CCNc1nc(NCC)nc(Oc2ccc(C(=O)OC)cc2)n1	/	/	84.0	87.0	/	-33.0	/	/	/
COc1ccc(C(CCNCc2ccc(OC(C)C)cc2)c2ccccc2OC)cc1 (stereo not drawn)	/	/	111.0	199.0*	/	40.0*	198.0	70.0*	111.0
COc1ccc(-c2ncccc2O)cc1	1.2	1.4	103.0	102.0	2.2	4.0	/	/	/
COCCCN=CC1=C(O)CC(C)(C)CC1=O	0.1	-11.9	102.0	101.0	-0.1	3.0	/	/	/
Cc1ccc(C(=O)Nc2cccc(NC(=O)c3ccc(C)o3)n2)o1	/	/	98.0	108.0	/	1.0	/	/	/
SMILES	ABCB1 block	WT yeast gro inh	MEKK3 PB1 HTS	MEKK2 WT-MEK5	ABCG2 inh	MEKK2mut PB1 HTS	MEKK2wt confirm	MEKK2mut-MEK5	MEKK3 confirm
CC(C)(C)NC(=O)COc1ccc(CNCc2cccs2)cc1	0.1	1.7	2.0*[inhibitor]	-1.0*[inhibitor]	0.1	-27.0	109.0	9.0	102.0
CCn1cc(Br)c(C(=O)Nc2cccc(Cl)c2)n1	0.7	26.1	0.0*[inhibitor]	-5.0*[inhibitor]	3.8	-39.0	97.0	-5.0	95.0
CCOc1ccccc1NC(=O)CCS(=O)(=O)c1ccc(Br)cc1	/	/	81.0*[inhibitor]	93.0	/	-12.0	95.0	-6.0	96.0
CCOC(=O)/C=C/c1nc(C(=O)OCC)c(C)c(=O)[nH]1	/	/	75.0*[inhibitor]	98.0	/	-4.0	97.0	-2.0	94.0
O=C(Nc1ccc2ccccc2c1)c1cc(F)c(F)cc1Cl	/	/	105.0	107.0	/	6.0	/	/	/
CC(C)n1nccc1NC(=O)Nc1ccccc1	/	/	102.0	98.0	/	-1.0	/	/	/
Cc1ccc(S(=O)(=O)NC(=O)COc2ccc([N+](=O)[O-])cc2)cc1	/	/	101.0	105.0	/	1.0	/	/	/
Brc1cc(Cc2nnc(-c3ccccc3)o2)c(Br)s1	/	/	64.0	64.0	/	-48.0	/	/	/
O=C(NCCN1C(=O)S/C(=C\c2ccc(OC(F)F)cc2)C1=O)c1cnccn1	/	-11.2	100.0	96.0	6.0	-1.0	/	/	/
CC(C)[C@H](NC(N)=O)C(=O)Nc1ccc(Oc2ccccc2)cc1	0.3	-3.2	42.0*[inhibitor]	51.0	4.5	-18.0	108.0	5.0	104.0
C#CCOCCOCCOCCNc1nc(N2CCN(C(=O)[C@H]([C@@H](C)CC)n3cc([C@@H](N)Cc4ccc(O)cc4)nn3)CC2)nc(N2CCN(C(=O)[C@H](CCCCN)n3cc([C@@H](N)CC(C)C)nn3)CC2)n1	0.1	-6.5	113.0	221.0*	-0.4	79.0*	183.0	110.0*	108.0
Cc1ccc(C(=O)N(c2c(C)n(C)n(-c3ccccc3)c2=O)C(C)C)cc1	0.8	9.7	103.0	107.0	2.7	4.0	/	/	/
O=C(Nc1nc2ccccc2s1)c1ccc(OCC2CCCO2)cc1 (stereo not drawn)	-0.3	14.6	102.0	101.0	-0.5	1.0	/	/	/
CCOC(=O)c1ccc(NC(=O)c2ccccc2[N+](=O)[O-])cc1	1.7	2.3	98.0	94.0	23.3	-2.0	/	/	/
CC(C)[C@H](NC(=O)Nc1ccc(Oc2ccccc2)cc1)C(=O)O	0.5	-7.7	104.0	105.0	2.8	3.0	/	/	/
O=C(Cc1ccc(Cl)cc1)NC1CC1	0.0	-5.1	108.0	101.0	-0.1	-4.0	/	/	/
COc1ccc(F)cc1S(=O)(=O)NCc1ccccc1	0.3	4.1	72.0*[inhibitor]	93.0	6.9	0.0	100.0	-6.0	101.0

Assay outcomes: PubChem BioAssay, several laboratories
